Reference: ChEMBL document CHEMBL1156920, “Structural analogues of schweinfurthin F: probing the steric, electronic, and hydrophobic properties of the D-ring substructure” (Bioorg Med Chem, 2010)

Legend:
SF-295 = experiment: Cytotoxicity against human SF295 cells after 44 hrs by MTT assay; type: functional, cell-based; conditions: SF-295, 44 h
In short: (§1)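 SF-295 cells cultured in RPMI 1640 and A549 cells in F-12, each with 10% FBS, penicillin–streptomycin, amphotericin B and L-glutamine, at 37 °C in 5% CO2. Cells were grown to 60% confluency, then treated for 44 h. Medium was replaced with medium containing 0.06 mg/mL MTT (phenol red-free RPMI for SF-295) for 4 h. Acid/Triton/isopropanol stop solution was added, plates incubated overnight at 37 °C, OD read at 540 and 650 nm, and EC50 calculated.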

A549 = experiment: Cytotoxicity against human A549 cells after 44 hrs by MTT assay; type: functional, cell-based; conditions: A549, 44 h; in short: as §1

In the case of `COc1cc(/C=C/c2cc(O)c(CCCO)c(O)c2)cc2c1O[C@]1(C)CC[C@@H](O)C(C)(C)[C@H]1C2`, the EC50 (SF-295) is reported as 2500 nM and the EC50 (A549) is reported as greater than 10 µM.
Compound `COc1cc(/C=C/c2cc(O)c3c(c2)OCC3)cc2c1O[C@]1(C)CC[C@@H](O)C(C)(C)[C@H]1C2` has an EC50 (SF-295) of 2900 nM and an EC50 (A549) greater than 10 µM.
With `CCCc1c(O)cc(/C=C/c2cc3c(c(OC)c2)O[C@]2(C)CC[C@@H](O)C(C)(C)[C@H]2C3)cc1O` the EC50 (SF-295) was 900 nM and the EC50 (A549) was greater than 10 µM.
`COc1cc(/C=C\c2cc(O)c(C/C=C(\C)CCC=C(C)C)c(O)c2)cc2c1O[C@]1(C)CC[C@@H](O)C(C)(C)[C@H]1C2` was tested, and the EC50 (SF-295) was greater than 10000 nM and the EC50 (A549) was greater than 10 µM.
For `COc1cc(CCc2cc(O)c(CC=C(C)C)c(O)c2)cc2c1O[C@]1(C)CC[C@@H](O)C(C)(C)[C@H]1C2`, the EC50 (SF-295) was 2900 nM and the EC50 (A549) was greater than 10 µM.
Work on `COc1cc(/C=C/c2cc(O)c3ccoc3c2)cc2c1O[C@]1(C)CC[C@@H](O)C(C)(C)[C@H]1C2` yielded an EC50 (SF-295) of 4800 nM and an EC50 (A549) greater than 10 µM.
`C#CCc1c(O)cc(/C=C/c2cc3c(c(OC)c2)O[C@]2(C)CC[C@@H](O)C(C)(C)[C@H]2C3)cc1O` was tested, and the EC50 (SF-295) was 1300 nM and the EC50 (A549) was greater than 10 µM.
In the case of `COc1cc(CCc2cc(O)c(CCC(C)C)c(O)c2)cc2c1O[C@]1(C)CC[C@@H](O)C(C)(C)[C@H]1C2`, the EC50 (SF-295) is reported as 2800 nM and the EC50 (A549) is reported as greater than 10 µM.
`C=CCc1c(O)cc(/C=C/c2cc3c(c(OC)c2)O[C@]2(C)CC[C@@H](O)C(C)(C)[C@H]2C3)cc1O` showed an EC50 (SF-295) of 1700 nM and an EC50 (A549) greater than 10 µM.
